ChEMBL document CHEMBL3526153, “Metabolism of gambogic acid in rats: a rare intestinal metabolic pathway responsible for its final disposition” (Drug Metab Dispos, 2011)

Legend:
[1] = Retention time of the compound in Sprague-Dawley rat bile treated with gambogic acid at 4 mg/kg, iv measured over 24 hrs by LC-DAD-MS/MS analysis; format: ADME, organism-based; parameters: dose 4 mg/kg, route intravenous; conditions: in vivo
Outline: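 SD rats, n=4, bile-duct cannulated under chloral hydrate and allowed 1 h recovery. GA 4 mg/kg i.v.; bile collected on ice, pooled 0–24 h. C18 LC-DAD-MS/MS at 0.25 mL/min with acetonitrile gradient (38% to 80%) in 10 mM ammonium acetate, 40 °C, negative ESI.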

[2] = Drug level in rat liver microsomes assessed as CYP450-mediated compound formation treated with gambogic acid at 50 uM preincubated for 10 mins followed by NADPH addition measured after 1 hr by LC-DAD-MS/MS analysis; format: ADME
Outline: (§1)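 GA 50 µM with rat liver microsomes 1.0 mg/mL in 0.1 M PBS pH 7.4, pre-incubated 10 min at 37 °C. Started with NADPH (6.0 mM final) and run 1 h at 37 °C. Controls lacked NADPH or microsomes; duplicate. Stopped with ice-cold acetonitrile, centrifuged, supernatant dried and reconstituted. Isocratic LC (65% acetonitrile), negative-ion ESI MS/MS.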

[3] = Drug level in Sprague-Dawley rat feces treated with gambogic acid at 4 mg/kg, iv measured over 24 hrs by LC-DAD-MS/MS analysis; format: ADME, organism-based; parameters: dose 4 mg/kg, route intravenous; conditions: in vivo
Outline: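 SD rats (250 ± 20 g), n=4, given GA 4 mg/kg i.v. via tail vein in 2 mL; feces pooled 0–24 h and stored at −20 °C. Feces (0.6 g) homogenized in 50% acetonitrile, sonicated, centrifuged, filtered, then ethyl acetate extraction. Analysed by C18 LC-DAD-MS/MS (gradient 38–80% acetonitrile, 10 mM ammonium acetate, 40 °C), negative ESI.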

Liver microsome [4] = test: Drug level in rat liver microsomes treated with gambogic acid at 50 uM preincubated for 10 mins followed by UDPGA addition measured after 2 hrs by LC-MS/MS analysis; format: ADME
Outline: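 Rat liver microsomes 1.0 mg/mL pretreated with alamethicin 50 μg/mg protein. GA 50 μM, saccharic acid-1,4-lactone 6 mM, in 0.05 M Tris-HCl pH 7.4. Preincubated 10 min at 37 °C, started with UDPGA (6.0 mM final), run 2 h at 37 °C, duplicate. Quenched with ice-cold acetonitrile. LC-MS/MS in negative ESI with acetonitrile gradient 50–95%.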

[5] = Retention time of the compound in Sprague-Dawley rat bile at 4 mg/kg, iv measured over 24 hrs by LC-DAD-MS/MS analysis; format: ADME, organism-based; parameters: dose 4 mg/kg, route intravenous; conditions: in vivo
Outline: (§2)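 Four SD rats bile-duct cannulated under chloral hydrate anesthesia, allowed 1 h recovery, pre-dose bile taken. Dosed 4 mg/kg GA i.v. Bile collected on ice and pooled 0–24 h, stored -20 °C. Gradient C18 LC (acetonitrile/10 mM ammonium acetate), 40 °C column, negative-ion ESI MS/MS.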

Plasma [6] = test: Drug level in Sprague-Dawley rat plasma at 4 mg/kg, iv measured over 4 hrs by LC-DAD-MS/MS analysis; format: ADME, organism-based; parameters: dose 4 mg/kg, route intravenous; conditions: in vivo
Outline: (§3)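 Six SD rats dosed 4 mg/kg GA i.v. via tail vein. Tail-vein blood taken before and 0.033–4 h post-dose into heparinized tubes, centrifuged 3000 × g 10 min at 4 °C, and plasma pooled 0–4 h. 1 mL extracted with 4 mL ethyl acetate, dried under N2 at 40 °C, reconstituted. Isocratic C18 LC (68% acetonitrile), negative-ion ESI MS/MS.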

[7] = Drug metabolism in intestine (unknown origin) assessed as 10-alpha sulfonic gambogic acid formation; format: ADME, tissue-based
Outline: (§4)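 Intestinal contents from undosed rats homogenized in 5 mL water, spiked with 100 µL of 1.0 mg/mL GA, incubated at 37 °C about 24 h, in duplicate. 1 mL extracted with ethyl acetate. LC-MS/MS in negative ESI with SIM at m/z 709.3.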

[8] = Drug metabolism in Sprague-Dawley rat bile assessed as formation of 10-beta sulfonic gambogic acid at 4 mg/kg, iv measured over 24 hrs by LC-DAD-MS/MS analysis; format: ADME, organism-based; parameters: dose 4 mg/kg, route intravenous; conditions: in vivo; outline: as §2
[9] = Drug excretion in Sprague-Dawley rat feces at 2 mg/kg, iv measured within 48 hrs; format: ADME, organism-based; parameters: dose 2 mg/kg, route intravenous; conditions: read-out: Drug excretion
[10] = Drug metabolism in Sprague-Dawley rat feces assessed as formation of glucuronidation product at 4 mg/kg, iv measured over 24 hrs by LC-DAD-MS/MS analysis; format: ADME, organism-based; parameters: dose 4 mg/kg, route intravenous; conditions: in vivo
Outline: (§5)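 SD rats (250 ± 20 g), 4 mg/kg GA injection given i.v. via tail vein in 2 mL; feces from four rats pooled 0–24 h, stored -20 °C. Feces (0.6 g) homogenized in acetonitrile-water 50:50, sonicated, centrifuged, filtered, then extracted with ethyl acetate, dried under N2 at 40 °C, reconstituted in mobile phase. Gradient C18 LC, negative-ion ESI MS/MS.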

Liver microsome [11] = test: Drug metabolism in rat liver microsomes assessed as glucuronidation product formation at 50 uM preincubated for 10 mins followed by UDPGA addition for 2 hrs measured 1 hr post beta-glucuronidase treatment by LC-MS/MS analysis; format: ADME
Outline: (§6)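 Dried UDPGA microsomal incubate reconstituted in 0.1 M Tris pH 6.8. For enzymatic hydrolysis, about 830 units β-glucuronidase, 37 °C for 1 h; control without enzyme. For alkaline hydrolysis, with or without 0.5 M NaOH (10 µL), 2 h at room temperature, then neutralized with acetic acid to about pH 7. Analyzed by LC-MS/MS.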

[12] = Drug metabolism in Sprague-Dawley rat gut assessed as formation of 10-beta sulfonic gambogic acid at 4 mg/kg, iv; format: ADME, organism-based; parameters: dose 4 mg/kg, route intravenous; conditions: in vivo
Liver microsome [13] = test: Drug metabolism in rat liver microsomes assessed as glucuronidation product formation at 50 uM preincubated for 10 mins followed by UDPGA addition for 2 hrs measured 2 hrs post NaOH treatment by LC-MS/MS analysis; format: ADME; outline: as §6
[14] = Drug level in Sprague-Dawley rat feces at 4 mg/kg, iv measured over 24 hrs by LC-MS/MS analysis; format: ADME, organism-based; parameters: dose 4 mg/kg, route intravenous; conditions: in vivo; outline: as §5
[15] = Drug metabolism in intestine (unknown origin) assessed as 10-beta sulfonic gambogic acid formation; format: ADME, tissue-based; outline: as §4
Liver microsome [16] = test: Drug metabolism in rat liver microsomes assessed as glucuronidation product formation at 50 uM preincubated for 10 mins followed by UDPGA addition measured after 2 hrs by LC-MS/MS analysis; format: ADME
Outline: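 GA 50 µM with alamethicin-treated rat liver microsomes 1.0 mg/mL and saccharic acid-1,4-lactone 6 mM in 0.05 M Tris-HCl pH 7.4, pre-incubated 10 min at 37 °C. Started with UDPGA (6.0 mM) and run 2 h at 37 °C. Controls lacked UDPGA or microsomes; duplicate. Acetonitrile quench, gradient LC, negative-ion ESI MS/MS.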

[17] = Drug metabolism in rat liver microsomes assessed as SULT-mediated sulfonation; format: ADME
Plasma [18] = test: Drug metabolism in Sprague-Dawley rat plasma assessed as 10-OHGA formation at 4 mg/kg, iv measured over 4 hrs by LC-DAD-MS/MS analysis; format: ADME, organism-based; parameters: dose 4 mg/kg, route intravenous; conditions: in vivo; outline: as §3
[19] = Drug metabolism in Sprague-Dawley rat bile assessed as 10-alpha sulfonic gambogic acid formation of at 4 mg/kg, iv measured over 24 hrs by LC-DAD-MS/MS analysis; format: ADME, organism-based; parameters: dose 4 mg/kg, route intravenous; conditions: in vivo; outline: as §2
[20] = Drug metabolism in Sprague-Dawley rat gut assessed as formation of 10-alpha sulfonic gambogic acid at 4 mg/kg, iv; format: ADME, organism-based; parameters: dose 4 mg/kg, route intravenous; conditions: in vivo
[21] = Drug metabolism in rat liver microsomes assessed as CYP450-mediated 9,10-epoxyl-gambogic acid formation at 50 uM preincubated for 10 mins followed by NADPH addition measured after 1 hr by LC-DAD-MS/MS analysis; format: ADME; outline: as §1
[22] = Drug metabolism in Sprague-Dawley rat feces assessed as formation of 9,10-epoxyl-gambogic acid at 4 mg/kg, iv measured over 24 hrs by LC-DAD-MS/MS analysis; format: ADME, organism-based; parameters: dose 4 mg/kg, route intravenous; conditions: in vivo; outline: as §5
[23] = Drug level in Sprague-Dawley rat urine at 4 mg/kg, iv measured over 24 hrs by LC-DAD-MS/MS analysis; format: ADME, organism-based; parameters: dose 4 mg/kg, route intravenous; conditions: in vivo
Outline: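 Urine collected from four SD rats and pooled 0–24 h after 4 mg/kg GA i.v. via tail vein; stored -20 °C until LC-MS/MS analysis (negative-ion ESI).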

[24] = Drug metabolism in rat liver microsomes assessed as CYP450-mediated 10-OHGA formation at 50 uM preincubated for 10 mins followed by NADPH addition measured after 1 hr by LC-DAD-MS/MS analysis; format: ADME; outline: as §1
[25] = Drug metabolism in Sprague-Dawley rat feces assessed as 10-OHGA formation at 4 mg/kg, iv measured over 24 hrs by LC-DAD-MS/MS analysis; format: ADME, organism-based; parameters: dose 4 mg/kg, route intravenous; conditions: in vivo; outline: as §5
Liver microsome [26] = test: Drug metabolism in rat liver microsomes assessed as 9,10-epoxyl-gambogic acid formation at 50 uM preincubated for 10 mins by LC-MS/MS analysis in absence of NADPH; format: ADME; outline: as §1

With `CC(C)=CCC[C@]1(C)C=Cc2c(O)c3c(c(CC=C(C)C)c2O1)O[C@]12C(=C[C@@H]4C[C@H]1C(C)(C)O[C@@]2(C/C=C(/C)C(=O)O[C@@H]1O[C@H](CO)[C@@H](O)[C@H](O)[C@H]1O)C4=O)C3=O` the Retention_time [1] was 40.3 min.
In the case of `CC(C)=CCC[C@]1(C)C=Cc2c(O)c3c(c(CC=C(C)C)c2O1)O[C@]12[C@H]4C[C@H](C(=O)[C@]1(C/C=C(/C)C(=O)O)OC4(C)C)C1OC12C3=O` (stereo not given in full), the Retention_time [1] is reported as 43.8 min, the Drug metabolism [2] is reported as “metabolite_detected” and the Drug metabolism [3] is reported as “metabolite_detected”.
`CC(C)=CCC[C@]1(C)C=Cc2c(O)c3c(c(CC=C(C)C)c2O1)O[C@]12[C@H]4C[C@H](C(=O)[C@]1(C/C=C(/C)C(=O)O[C@@H]1O[C@H](CO)[C@@H](O)[C@H](O)[C@H]1O)OC4(C)C)C1OC12C3=O` (stereo not given in full) gave a Retention_time [1] of 39 min.
For `CC(C)=CCC[C@]1(C)C=Cc2c(O)c3c(c(CC=C(C)C)c2O1)O[C@]12C(=C[C@@H]4C[C@H]1C(C)(C)O[C@@]2(C/C=C(/C)C(=O)O[C@@H]1O[C@H](C(=O)O)[C@@H](O)[C@H](O)[C@H]1O)C4=O)C3=O`, the Retention_time [1] was 23.6 min, the Drug metabolism (Liver microsome [4]) was “metabolite_detected” and the Drug metabolism [3] was “metabolite_detected”.
With `CC(C)=CCC[C@]1(C)C=Cc2c(O)c3c(c(CC=C(C)C)c2O1)O[C@]12C(=C[C@@H]4C[C@H]1C(C)(C)O[C@@]2(C/C=C(/C)C(=O)O)C4=O)C3=O` [GAMBOGIC ACID] the Retention_time [5] was 44.8 min, the Drug uptake (Plasma [6]) was “Active” and the Drug metabolism [7] was “metabolite_detected”. For the same molecule, the Drug metabolism [8] was “metabolite_not_detected”, the dose excreted at 48 h [9] was 1.04% and the Drug metabolism [10] was “metabolite_detected”. The Drug metabolism (Liver microsome [11]) was “metabolite_not_detected”, the Drug metabolism [12] was “metabolite_detected” and the Drug metabolism (Liver microsome [13]) was “metabolite_not_detected”. The Drug uptake [14] was “Active”, the Drug metabolism [15] was “metabolite_detected” and the Drug metabolism (Liver microsome [16]) was “metabolite_detected”. The Drug metabolism [17] was “metabolite_not_detected”, the Drug metabolism (Plasma [18]) was “metabolite_detected” and the Drug metabolism [19] was “metabolite_not_detected”. For the same molecule, the Drug metabolism [20] was “metabolite_detected”, the Drug metabolism [21] was “metabolite_detected” and the Drug metabolism [22] was “metabolite_detected”. The Drug uptake [23] was “Not Active”, the Drug metabolism [24] was “metabolite_detected” and the Drug metabolism [25] was “metabolite_detected”. For the same molecule, the Drug metabolism (Liver microsome [26]) was “metabolite_not_detected”.
